Consider 13 compounds from publication PMC3817526 (Nmr in Biomedicine, 2013).

The structures appear in SMILES notation. Structures can show the parent of a compound that is named as a salt. Where two headings read alike, the source gives them in different places.

Series [1] concerns gadoxetate-induced MRI liver enhancement. The following applies: rats, cited from earlier work; for maximum hepatic MRI signal enhancement by gadoxetate: administration of OATP inhibitors.
For series [2] the following is noted: rats; cited from earlier work.
For series [3] the following is noted: humans; cited from earlier work.
For series [4], the system named is hepatic uptake and biliary excretion of gadoxetate. In kind it is in vivo, rat. The following applies: for Vmax, gadoxetate efflux into bile / k1, rate of gadoxetate uptake into the hepatocyte: mean ± SEM. Put shortly: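 Rats (298 ± 26 g), six per group, got vehicle (water, 0.5% w/v HPMC/0.1% w/v polysorbate 80) or suspended compound by oral gavage (20–2000 mg/kg). Anaesthetised 30 min post-dose; DCE-MRI began 60 min post-dose, gadoxetate given by tail-vein pump at t = 5 min, acquisition run to 60 min (1 min/volume). Hepatocyte signal derived from liver and spleen signals using extracellular fraction; k1, Vmax, KM fitted by least-squares per dose group.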

For series [5] the following is noted: 4.7 T, plasma value assumed for liver and spleen; cited from earlier work.
Series [6] relates to relative liver MRI signal enhancement. The following applies: healthy volunteers; cited from earlier work.
The target of another series is rat Mrp2 (rMrp2) (Rattus norvegicus, UniProt Q63120). The series can be described thus: Inhibition of CDF uptake into rMrp2 membrane vesicles. In kind it is biochemical. The following applies: read-out: IC50, CDF uptake into vesicles expressing Mrp2; geometric mean, 95% CL 58.2–80.7, n = 4.
Sequence of rat Mrp2 (rMrp2) (Q63120 whole entry): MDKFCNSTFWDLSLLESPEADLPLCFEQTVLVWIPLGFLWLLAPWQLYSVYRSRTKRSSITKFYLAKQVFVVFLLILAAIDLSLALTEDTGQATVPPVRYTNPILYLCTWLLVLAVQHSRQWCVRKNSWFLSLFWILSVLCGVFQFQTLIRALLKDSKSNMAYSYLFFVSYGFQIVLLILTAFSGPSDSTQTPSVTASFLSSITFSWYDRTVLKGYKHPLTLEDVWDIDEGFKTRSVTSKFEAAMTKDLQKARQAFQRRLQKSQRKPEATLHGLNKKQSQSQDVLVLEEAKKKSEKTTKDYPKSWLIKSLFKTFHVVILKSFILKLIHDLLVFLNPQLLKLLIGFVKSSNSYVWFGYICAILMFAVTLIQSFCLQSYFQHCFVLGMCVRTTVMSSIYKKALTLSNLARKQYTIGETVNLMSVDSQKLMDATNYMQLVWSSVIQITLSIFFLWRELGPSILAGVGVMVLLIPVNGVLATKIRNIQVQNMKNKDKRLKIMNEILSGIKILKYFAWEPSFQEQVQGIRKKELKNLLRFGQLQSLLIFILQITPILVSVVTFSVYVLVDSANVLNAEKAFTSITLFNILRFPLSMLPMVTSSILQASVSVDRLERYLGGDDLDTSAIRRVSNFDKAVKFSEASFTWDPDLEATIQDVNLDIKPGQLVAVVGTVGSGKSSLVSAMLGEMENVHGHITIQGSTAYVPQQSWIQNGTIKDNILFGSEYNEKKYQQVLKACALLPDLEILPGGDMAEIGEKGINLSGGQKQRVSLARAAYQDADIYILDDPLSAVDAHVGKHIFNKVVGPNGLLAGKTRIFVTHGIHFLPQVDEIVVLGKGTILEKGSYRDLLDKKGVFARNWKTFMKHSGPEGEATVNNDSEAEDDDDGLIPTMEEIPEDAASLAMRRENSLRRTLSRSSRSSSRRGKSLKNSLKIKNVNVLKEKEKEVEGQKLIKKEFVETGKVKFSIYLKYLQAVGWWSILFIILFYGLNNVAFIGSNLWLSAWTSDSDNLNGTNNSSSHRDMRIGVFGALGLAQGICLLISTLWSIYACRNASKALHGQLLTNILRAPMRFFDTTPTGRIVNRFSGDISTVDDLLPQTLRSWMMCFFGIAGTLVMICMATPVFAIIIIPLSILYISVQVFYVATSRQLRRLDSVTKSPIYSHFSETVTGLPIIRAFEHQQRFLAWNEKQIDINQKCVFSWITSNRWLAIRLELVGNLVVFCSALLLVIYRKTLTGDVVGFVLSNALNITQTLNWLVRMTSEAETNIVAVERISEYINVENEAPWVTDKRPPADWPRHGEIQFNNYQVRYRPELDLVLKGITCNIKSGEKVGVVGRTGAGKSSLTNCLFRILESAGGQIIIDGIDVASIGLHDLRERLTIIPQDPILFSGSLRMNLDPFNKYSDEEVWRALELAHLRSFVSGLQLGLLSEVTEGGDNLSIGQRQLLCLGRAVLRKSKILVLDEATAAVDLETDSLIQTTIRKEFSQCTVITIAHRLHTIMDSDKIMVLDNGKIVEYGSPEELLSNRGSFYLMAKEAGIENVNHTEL
In a further series the target is T1, rat Bsep (rBsep) (Rattus norvegicus, UniProt O70127).
T1 sequence (O70127 1-1321): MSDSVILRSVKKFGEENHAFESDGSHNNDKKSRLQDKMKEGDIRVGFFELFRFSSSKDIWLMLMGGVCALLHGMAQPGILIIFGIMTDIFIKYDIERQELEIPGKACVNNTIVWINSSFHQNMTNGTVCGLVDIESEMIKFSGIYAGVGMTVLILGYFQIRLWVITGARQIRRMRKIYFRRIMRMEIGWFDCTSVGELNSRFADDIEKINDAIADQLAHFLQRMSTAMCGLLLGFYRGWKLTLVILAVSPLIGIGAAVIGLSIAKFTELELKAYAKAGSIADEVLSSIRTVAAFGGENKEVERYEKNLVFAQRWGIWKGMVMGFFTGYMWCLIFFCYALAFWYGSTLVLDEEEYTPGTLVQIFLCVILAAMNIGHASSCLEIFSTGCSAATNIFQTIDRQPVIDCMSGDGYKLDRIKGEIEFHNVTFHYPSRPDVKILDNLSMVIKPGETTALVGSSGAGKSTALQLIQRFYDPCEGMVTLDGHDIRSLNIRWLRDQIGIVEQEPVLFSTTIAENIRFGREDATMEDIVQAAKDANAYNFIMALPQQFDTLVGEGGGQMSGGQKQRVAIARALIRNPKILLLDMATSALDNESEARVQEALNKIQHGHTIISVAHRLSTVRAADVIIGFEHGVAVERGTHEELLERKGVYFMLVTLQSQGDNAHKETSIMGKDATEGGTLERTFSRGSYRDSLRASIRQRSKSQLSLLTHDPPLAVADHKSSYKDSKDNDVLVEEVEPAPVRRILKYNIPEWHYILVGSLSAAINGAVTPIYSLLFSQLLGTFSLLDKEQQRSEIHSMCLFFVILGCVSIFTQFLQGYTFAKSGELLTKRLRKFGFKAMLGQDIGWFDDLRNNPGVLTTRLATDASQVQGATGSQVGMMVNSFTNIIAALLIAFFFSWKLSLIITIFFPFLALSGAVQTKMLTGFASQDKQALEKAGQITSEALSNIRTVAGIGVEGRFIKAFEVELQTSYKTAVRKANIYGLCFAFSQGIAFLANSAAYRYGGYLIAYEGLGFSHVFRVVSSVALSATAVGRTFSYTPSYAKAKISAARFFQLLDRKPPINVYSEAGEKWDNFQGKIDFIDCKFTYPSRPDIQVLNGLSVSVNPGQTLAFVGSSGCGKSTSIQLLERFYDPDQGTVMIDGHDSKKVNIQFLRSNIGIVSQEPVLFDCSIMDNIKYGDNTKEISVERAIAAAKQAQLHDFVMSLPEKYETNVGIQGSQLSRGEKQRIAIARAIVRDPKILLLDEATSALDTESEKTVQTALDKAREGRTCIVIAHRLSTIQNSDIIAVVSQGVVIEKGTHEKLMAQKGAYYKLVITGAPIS
The series can be described thus: Inhibition of [3H]-taurocholate uptake into rBsep membrane vesicles. In kind it is biochemical. The following applies: read-out: IC50, [3H]-taurocholate uptake into vesicles expressing rBsep; geometric mean, 95% CL 109.8–153.2, n = 5.

Another series has as its system liver. The series can be described thus: Liver pathology analysis. The following applies: CKA 20, 200 or 500 mg/kg oral, rat. In kind it is in vivo.
A short description of series [7]: Plasma chemistry analysis after CKA. In kind it is in vivo, rat.
The nature of series [8]: Gadopentetate DCE-MRI estimation of volume fraction of extracellular space. In kind it is in vivo, rat. The following applies: gadopentetate 100 µmol/kg i.v., five rats, haematocrit 0.45, mean ± SEM. The method, boiled down:
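Healthy rats (282 ± 9 g). IntraGate FLASH DCE-MRI: ten 2 mm slices, TR 60.3 ms, TE 1.4 ms, flip 30°, 1 min/volume. Contrast given by tail-vein pump (5 ml/min) 5 min after acquisition start; acquisition continuous for 45 min. ve taken as the tissue/plasma AUC ratio, with plasma concentration equal to whole-blood concentration/(1 − Hct). Isoflurane overdose afterwards.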

Where [9] appears, read: gadoxetate 25 µmol/kg i.v. in rats given vehicle only (no CKA).
Setting [10] is: CKA 20 mg/kg oral, rat, gadoxetate 25 µmol/kg i.v.
The mark [11] stands for this setting: CKA 200 mg/kg oral, rat, gadoxetate 25 µmol/kg i.v.
Where [12] appears, read: CKA 500 mg/kg oral, rat, gadoxetate 25 µmol/kg i.v.
The mark [13] stands for this setting: CKA 2000 mg/kg oral, rat, gadoxetate 25 µmol/kg i.v.

In the case of `C[C@]12C=CC(=O)C=C1CC[C@@H]1[C@@H]2[C@@H](O)C[C@@]2(C)[C@H]1CC[C@]2(O)C(=O)CO` [prednisolone], the “maximum hepatic MRI signal enhancement by gadoxetate” value in series [1] was “reduction”.

As to `C[C@]12CC[C@@H]3c4ccc(O)cc4CC[C@H]3[C@@H]1CC[C@@H]2O[C@@H]1O[C@H](C(=O)O)[C@@H](O)[C@H](O)[C@H]1O` [estradiol 17-β-D-glucuronide], the “gadoxetate-induced MRI liver enhancement” value in series [1] (single administration) is “transiently prolonged”.

Regarding `CCOc1ccc(C[C@@H](CN(CCN(CC(=O)[O-])CC(=O)[O-])CC(=O)[O-])N(CC(=O)[O-])CC(=O)[O-])cc1.[Gd+3].[H+].[H+]` [gadoxetate], in series [2], the “gadoxetate clearance, biliary” value is 70% and the “gadoxetate clearance, renal” value was 30%. For the same compound, the “excreted via each route (biliary, renal)” value in series [3] was 50%. Further, in series [4] (setting [9]), the “Vmax, gadoxetate efflux into bile” value turned out to be 2.9 ± 0.3 µmol/s and the “k1, rate of gadoxetate uptake into the hepatocyte” value came out at 29.4 ± 3.0 µmol/s. The “relaxivity r1” value in series [5] was 5.9 s⁻¹ mM⁻¹.

Regarding `CC[C@H]1OC(=O)[C@H](C)[C@@H](O[C@H]2C[C@@](C)(OC)[C@@H](O)[C@H](C)O2)[C@H](C)[C@@H](O[C@@H]2O[C@H](C)C[C@H](N(C)C)[C@H]2O)[C@](C)(O)C[C@@H](C)C(=O)[C@H](C)[C@@H](O)[C@]1(C)O` [erythromycin], in series [6], the “relative liver MRI signal enhancement versus control subjects” value was “did not show a statistically significant difference”.

As usually defined, the IC50 is the point on the concentration scale where inhibition reaches its midpoint. Regarding `O=C(O)c1cc2cc(O)ccc2n1Cc1ccc(Cl)c(C(F)(F)F)c1` [CKA, 1-(4-chloro-3-trifluoromethyl-benzyl)-5-hydroxy-1-H-indole-2-carboxylic acid], the half-inhibitory concentration (IC50) on rat Mrp2 (rMrp2) was 68.5 µM; on rat Bsep (rBsep), 130 µM. Moreover, in series [4] (CKA 20 mg/kg oral, compared with vehicle), the “effect on the kinetic parameters k1, Vmax and KM of gadoxetate” value was “no significant effect”. The “Vmax, gadoxetate efflux into bile” value in [4] (setting [10]) was found to be 2.9 ± 0.4 µmol/s; in series [4] (setting [11]) it was 0.6 ± 0.2 µmol/s; in series [4] (setting [12]), 0.1 ± 0.1 µmol/s; in series [4] (setting [13]), 0.1 ± 0.1 µmol/s. In addition, the “k1, rate of gadoxetate uptake into the hepatocyte” value is recorded as 26.1 ± 3.3 µmol/s in series [4] (setting [10]), 6.6 ± 1.9 µmol/s in [4] (setting [11]), 1.7 ± 0.4 µmol/s in [4] (setting [12]) and 1.2 ± 0.2 µmol/s in series [4] (setting [13]). Also, in series [4] (CKA 500 mg/kg oral), the “gadoxetate enhancement of the bowel (images)” value is on record as “no enhancement”. In series [4] (CKA 200 and 500 mg/kg oral, compared with vehicle), the “rate of gadoxetate uptake into the liver and clearance from the liver into the GI tract (images)” value was “marked and dose-dependent reduction”. Besides, the “liver histology (H&E liver sections)” value in the series on liver is reported as “no histological features indicative of drug-induced hepatotoxicity”. For the same compound, the plasma bile acids result in series [7] (CKA 20-2000 mg/kg oral, rat) is recorded as “marked dose-dependent increases”. Further, the plasma total bilirubin entry in series [7] (CKA 20-2000 mg/kg oral, rat) was “marked dose-dependent increases”. Besides, in series [7] (CKA 20-2000 mg/kg oral, rat, most evident at 500 and 2000 mg/kg), the “plasma ALT levels” value is recorded as “dose-related increase”. For the same compound, the “plasma ALT value” in [7] (single animal with necrosis, CKA 2000 mg/kg) is 344 IU/l.

As for `COc1cccc2c1C(=O)c1c(O)c3c(c(O)c1C2=O)C[C@@](O)(C(=O)CO)C[C@@H]3O[C@H]1C[C@H](N)[C@H](O)[C@H](C)O1` [doxorubicin hydrochloride], the “maximum hepatic MRI signal enhancement by gadoxetate” value in [1] is listed as “reduction”.

On to `O=C([O-])CN(CCN(CC(=O)[O-])CC(=O)O)CCN(CC(=O)[O-])CC(=O)O.[Gd+3]` [gadopentetate], for which, in [8], the “liver fractional extracellular space (AUC ratio tissue/plasma)” value is given as 0.23 ± 0.02 and the “spleen fractional extracellular space (AUC ratio tissue/plasma)” value is 0.43 ± 0.02. Also, in [5], the “relaxivity r1” value is 3.8 s⁻¹ mM⁻¹.

For the compound `CO[C@H]1/C=C/O[C@@]2(C)Oc3c(C)c(O)c4c(O)c(c(/C=N/N5CCN(C)CC5)c(O)c4c3C2=O)NC(=O)/C(C)=C\C=C\[C@H](C)[C@H](O)[C@@H](C)[C@@H](O)[C@@H](C)[C@H](OC(C)=O)[C@@H]1C` [rifampicin], in [1], the “maximum hepatic MRI signal enhancement by gadoxetate” value is recorded as “reduction”.

As for `C=CC1=C(C)/C(=C/c2[nH]c(Cc3[nH]c(/C=C4\NC(=O)C(C)=C4C=C)c(C)c3CCC(=O)O)c(CCC(=O)O)c2C)NC1=O` [bilirubin], the “maximum hepatic MRI signal enhancement by gadoxetate” value in series [1] is recorded as “reduction”.

`CO[C@H]1/C=C/O[C@@]2(C)Oc3c(C)c(O)c4c(O)c(cc(O)c4c3C2=O)NC(=O)/C(C)=C\C=C\[C@H](C)[C@H](O)[C@@H](C)[C@@H](O)[C@@H](C)[C@H](OC(C)=O)[C@@H]1C` [rifamycin]: in [1], the “maximum hepatic MRI signal enhancement by gadoxetate” value was “reduction”.

`O=C1OC(c2ccc(O)c(S(=O)(=O)O)c2)(c2ccc(O)c(S(=O)(=O)O)c2)c2c(Br)c(Br)c(Br)c(Br)c21` [bromosulfophthalein]: in series [1], the “maximum hepatic MRI signal enhancement by gadoxetate” value is “reduction”.

Turning to `N.N.[Cl][Pt][Cl]` [cisplatin], the “maximum hepatic MRI signal enhancement by gadoxetate” value in series [1] is “reduction”.

With `CC(C)NCC(O)COc1cccc2ccccc12` (stereo not shown) [propranolol hydrochloride], the “maximum hepatic MRI signal enhancement by gadoxetate” value in series [1] is reported as “reduction”.
